In this assay the test system is HT-29. Nature of the assay: Radiosensitization activity against human HT-29 cells assessed as survival relative to control. The format is functional. An outline of the steps:
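HT-29 colorectal adenocarcinoma cells exposed to analog at 25 µM (or DMSO vehicle) for 2 h at 37 °C, then irradiated with 4 Gy. Analog washed off, cells kept 14 days in fresh medium, colonies stained with crystal violet and counted. Surviving fraction taken as colonies over cells treated. Relative survival is survival with radiation plus analog divided by survival with radiation alone, with vehicle set at 1.0.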
Take `O=C1NC(=O)C(=Cc2cn(Cc3ccccc3)c3ccccc23)C(=O)N1`: the Ratio came to 1.35.

For `O=C1NC(=O)/C(=C/c2cn(Cc3ccccc3)c3ccc(Br)cc23)N1`, the Ratio turned out to be 1.06.

`O=C1NC(=O)/C(=C/c2cn(Cc3ccccc3)c3ccc(Cl)cc23)N1`: the Ratio is recorded as 1.38.

Turning to `O=C1NC(=O)C(=Cc2cn(Cc3ccccc3Br)c3ccccc23)C(=O)N1`, the Ratio is 1.14.

Take `COC(=O)c1ccc(Cn2cc(C=C3C(=O)NC(=O)NC3=O)c3ccccc32)cc1`: the Ratio worked out at 0.64.

In the case of `COc1ccc(Cn2cc(C=C3C(=O)NC(=O)NC3=O)c3ccccc32)cc1`, the Ratio came to 1.18.

As for `Cc1ccc(Cn2cc(/C=C3\NC(=O)NC3=O)c3ccccc32)cc1`, the Ratio came to 1.06.

Take `O=C1NC(=O)/C(=C/c2cn(Cc3ccccc3Br)c3ccccc23)N1`: the Ratio came to 1.18.

In the case of `COC(=O)c1ccc(Cn2cc(/C=C3\NC(=O)NC3=O)c3ccccc32)cc1`, the Ratio is listed as 1.

As for `O=C1NC(=O)C(=Cc2cn(Cc3ccccc3)c3ccc(Cl)cc23)C(=O)N1`, the Ratio worked out at 1.38.

In the case of `O=C1NC(=O)/C(=C/c2cn(Cc3ccc(Cl)cc3)c3ccccc23)N1`, the Ratio was 1.44.

For the compound `N#Cc1ccc(Cn2cc(C=C3C(=O)NC(=O)NC3=O)c3ccccc32)cc1`, the Ratio turned out to be 0.23.

Regarding `O=C1NC(=O)C(=Cc2cn(Cc3ccc([N+](=O)[O-])cc3)c3ccccc23)C(=O)N1`, the Ratio worked out at 0.44.

On to `COc1ccc2c(c1)c(/C=C1\NC(=O)NC1=O)cn2Cc1ccccc1`, for which the Ratio was found to be 1.38.

As to `O=C1NC(=O)/C(=C/c2cn(Cc3ccc(F)cc3)c3ccccc23)N1`, the Ratio is 0.91.

As to `N#Cc1ccc(Cn2cc(/C=C3\NC(=O)NC3=O)c3ccccc32)cc1`, the Ratio turned out to be 1.53.

Regarding `COc1ccc(Cn2cc(/C=C3\NC(=O)NC3=O)c3cc(Br)ccc32)cc1`, the Ratio is on record as 1.29.

Turning to `Cc1ccc2c(c1)c(/C=C1\NC(=O)NC1=O)cn2Cc1ccccc1`, the Ratio was found to be 1.18.

With `COc1ccc2c(c1)c(C=C1C(=O)NC(=O)NC1=O)cn2Cc1ccccc1`, the Ratio amounted to 1.73.

On to `O=C1NC(=O)C(=Cc2cn(Cc3ccc(Cl)cc3)c3ccccc23)C(=O)N1`, for which the Ratio is 0.91.

As to `O=C1NC(=O)/C(=C/c2cn(Cc3ccc([N+](=O)[O-])cc3)c3ccccc23)N1`, the Ratio came out at 1.14.

With `O=C1NC(=O)/C(=C/c2cn(Cc3ccccc3)c3ccccc23)N1`, the Ratio was found to be 1.3.

The values above are taken from ChEMBL document CHEMBL1153233, “Novel substituted (Z)-5-((N-benzyl-1H-indol-3-yl)methylene)imidazolidine-2,4-diones and 5-((N-benzyl-1H-indol-3-yl)methylene)pyrimidine-2,4,6(1H,3H,5H)-triones as potent radio-sensitizing agents” (2010).
